ChEMBL document CHEMBL1144538, “Synthesis and pharmacological evaluation of some 3-phenyl-2-substituted-3H-quinazolin-4-one as analgesic, anti-inflammatory agents” (2007)

What was measured:
Type in all cases: functional
[1] = system: Rattus norvegicus; experiment: Anti-inflammatory activity against Carrageenan-induced paw oedema rat model at 10 mg/kg after 2 hrs
Procedure, shortened: (§1)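 Rat carrageenan paw oedema; compound dosed orally as suspension in 1% carboxymethyl cellulose, six rats per group. Paw volume by mercury displacement plethysmography immediately before and at the stated time after carrageenan injection. Percent oedema inhibition computed from pre/post paw volumes of treated versus vehicle-control rats; one-way ANOVA versus control.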

[2] = system: Rattus norvegicus; experiment: Anti-inflammatory activity against Carrageenan-induced paw oedema rat model at 20 mg/kg after 1 hr; procedure, shortened: as §1
[3] = system: Mus musculus; experiment: Analgesic activity in Wistar Albino mouse at 20 mg/kg, po after 2 hrs by tail-flick technique
Procedure, shortened: (§2)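 Tail-flick in Wistar albino mice (25–35 g, either sex, randomly selected), compound given orally as suspension in 1% carboxymethyl cellulose; six animals per group. Reaction time read before dosing and after dosing, cut-off 10 s. Percent analgesic activity = (T2 − T1)/(10 − T1) × 100, T1/T2 being pre/post reaction times; mean of n = 6, one-way ANOVA versus control.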

[4] = system: Rattus norvegicus; experiment: Anti-inflammatory activity against Carrageenan-induced paw oedema rat model at 20 mg/kg after 30 min; procedure, shortened: as §1
[5] = system: Mus musculus; experiment: Analgesic activity in Wistar Albino mouse at 20 mg/kg, po after 1 hr by tail-flick technique; procedure, shortened: as §2
[6] = system: Rattus norvegicus; experiment: Anti-inflammatory activity against Carrageenan-induced paw oedema rat model at 10 mg/kg after 1 hr; procedure, shortened: as §1
[7] = system: Rattus norvegicus; experiment: Anti-inflammatory activity against Carrageenan-induced paw oedema rat model at 20 mg/kg after 3 hrs; procedure, shortened: as §1
[8] = system: Mus musculus; experiment: Analgesic activity in Wistar Albino mouse at 10 mg/kg, po after 3 hrs by tail-flick technique; procedure, shortened: as §2
[9] = system: Rattus norvegicus; experiment: Anti-inflammatory activity against Carrageenan-induced paw oedema rat model at 20 mg/kg after 2 hrs; procedure, shortened: as §1
[10] = system: Mus musculus; experiment: Analgesic activity in Wistar Albino mouse at 10 mg/kg, po after 2 hrs by tail-flick technique; procedure, shortened: as §2
[11] = system: Rattus norvegicus; experiment: Anti-inflammatory activity against Carrageenan-induced paw oedema rat model at 10 mg/kg after 30 mins; procedure, shortened: as §1
[12] = system: Mus musculus; experiment: Analgesic activity in Wistar Albino mouse at 20 mg/kg, po after 30 mins by tail-flick technique; procedure, shortened: as §2
[13] = system: Mus musculus; experiment: Analgesic activity in Wistar Albino mouse at 20 mg/kg, po after 3 hrs by tail-flick technique; procedure, shortened: as §2
[14] = system: Mus musculus; experiment: Analgesic activity in Wistar Albino mouse at 10 mg/kg, po after 30 mins by tail-flick technique; procedure, shortened: as §2
[15] = system: Mus musculus; experiment: Analgesic activity in Wistar Albino mouse at 10 mg/kg, po after 1 hr by tail-flick technique; procedure, shortened: as §2
[16] = system: Rattus norvegicus; experiment: Anti-inflammatory activity against Carrageenan-induced paw oedema rat model at 10 mg/kg after 3 hrs; procedure, shortened: as §1

Row | SMILES | Activity [1] | Activity [2] | Activity [3] | Activity [4] | Activity [5] | Activity [6] | Activity [7] | Activity [8] | Activity [9] | Activity [10] | Activity [11] | Activity [12] | Activity [13] | Activity [14] | Activity [15] | Activity [16]
1 | O=c1c2ccccc2nc(NN=C2CCCCC2)n1-c1ccccc1 | 36% | 42% | 53% | 39% | 51% | 33% | 35% | 25% | 42% | 46% | 29% | 50% | 37% | 33% | 40% | 27%
2 | Cc1ccccc1/C=N\Nc1nc2ccccc2c(=O)n1-c1ccccc1 | 33% | 39% | 48% | 36% | 46% | 32% | 30% | 33% | 42% | 40% | 30% | 45% | 39% | 35% | 39% | 28%
3 | O=c1c2ccccc2nc(N/N=C\c2ccc(Cl)cc2)n1-c1ccccc1 | 30% | 32% | 48% | 29% | 45% | 28% | 25% | 27% | 37% | 42% | 26% | 40% | 35% | 32% | 34% | 23%
4 | CC/C(C)=N/Nc1nc2ccccc2c(=O)n1-c1ccccc1 | 37% | 45% | 61% | 38% | 59% | 36% | 36% | 31% | 47% | 50% | 32% | 55% | 42% | 41% | 43% | 26%
5 | C/C(=N\Nc1nc2ccccc2c(=O)n1-c1ccccc1)c1ccccc1 | 38% | 42% | 57% | 38% | 53% | 35% | 33% | 29% | 46% | 43% | 31% | 50% | 36% | 38% | 43% | 29%
6 | O=c1c2ccccc2nc(N/N=C\c2ccccc2)n1-c1ccccc1 | 35% | 40% | 53% | 36% | 50% | 32% | 26% | 29% | 43% | 41% | 28% | 46% | 31% | 35% | 38% | 29%
7 | CCC/C(C)=N/Nc1nc2ccccc2c(=O)n1-c1ccccc1 | 42% | 58% | 62% | 46% | 62% | 41% | 41% | 33% | 60% | 50% | 35% | 56% | 45% | 43% | 48% | 33%
8 | O=c1c2ccccc2nc(N/N=C\c2ccc([N+](=O)[O-])cc2)n1-c1ccccc1 | 30% | 35% | 47% | 35% | 45% | 28% | 32% | 27% | 36% | 39% | 25% | 38% | 33% | 34% | 39% | 20%
9 | Cc1ccc(/C=N\Nc2nc3ccccc3c(=O)n2-c2ccccc2)cc1 | 34% | 38% | 50% | 38% | 47% | 33% | 36% | 33% | 43% | 40% | 28% | 43% | 40% | 37% | 40% | 25%
10 | O=c1c2ccccc2nc(N/N=C\c2ccccc2Cl)n1-c1ccccc1 | 26% | 32% | 42% | 27% | 39% | 24% | 25% | 25% | 35% | 37% | 21% | 37% | 36% | 29% | 30% | 20%
11 | O=c1c2ccccc2nc(N/N=C\c2ccccc2[N+](=O)[O-])n1-c1ccccc1 | 34% | 33% | 49% | 32% | 46% | 29% | 30% | 30% | 36% | 39% | 27% | 42% | 39% | 35% | 36% | 22%
12 | O=c1c2ccccc2nc(NN=C(c2ccccc2)c2ccccc2)n1-c1ccccc1 | 35% | 39% | 46% | 36% | 41% | 33% | 35% | 29% | 42% | 41% | 27% | 39% | 36% | 33% | 36% | 26%
13 | CCC(CC)=NNc1nc2ccccc2c(=O)n1-c1ccccc1 | 39% | 52% | 72% | 43% | 69% | 35% | 36% | 41% | 56% | 58% | 34% | 63% | 49% | 49% | 55% | 32%
14 | COc1ccc(/C=N\Nc2nc3ccccc3c(=O)n2-c2ccccc2)cc1 | 32% | 37% | 50% | 33% | 49% | 30% | 30% | 30% | 37% | 43% | 28% | 42% | 29% | 38% | 42% | 24%
15 | O=C1Nc2ccccc2/C1=N\Nc1nc2ccccc2c(=O)n1-c1ccccc1 | 31% | 36% | 55% | 32% | 51% | 30% | 30% | 30% | 39% | 40% | 27% | 47% | 35% | 36% | 37% | 23%
16 | O=C(O)Cc1ccccc1Nc1c(Cl)cccc1Cl [DICLOFENAC] | 39% | 52% | 62% | 45% | 55% | 38% | 42% | 33% | 60% | 45% | 32% | 46% | 39% | 37% | 43% | 33%
